Results collected from several papers.
CSNK1A1: Casein kinase I isoform alpha (CSNK1A1, Homo sapiens, UniProt P48729)
SLC22A12: Solute carrier family 22 member 12 (SLC22A12, Homo sapiens, UniProt Q96S37)
PLA2G6: 85/88 kDa calcium-independent phospholipase A2 (PLA2G6, Homo sapiens, UniProt O60733)
HDAC7: Histone deacetylase 7 (HDAC7, Homo sapiens, UniProt Q8WUI4)
HDAC10: Polyamine deacetylase HDAC10 (HDAC10, Homo sapiens, UniProt Q969S8)

With `c1ccc(Cn2cc(-c3ccnc4ccccc34)c(-c3ccccn3)n2)cc1` the IC50 was 5.9 µM (CSNK1A1; enzyme activity; inhibitor; ADP detection).
`Cc1ncc(-c2cc3cc(-c4c(C)ccc(O)c4C)cnc3[nH]2)cn1` gave an IC50 of 0.019 µM (Membrane-associated tyrosine- and threonine-specific cdc2-inhibitory kinase (PKMYT1, Homo sapiens, UniProt Q99640); cell-free assay; TR-FRET).
For `Nc1ncnc2c1ncn2[C@@H]1O[C@H](CSCC[C@H](N)C(=O)O)[C@@H](O)[C@H]1O`, the IC50 was 2.11 µM (Histone-lysine N-methyltransferase SETD2 (SETD2, Homo sapiens, UniProt Q9BYW2); enzyme activity; inhibitor).
The IC50 of `COc1c(Cl)cccc1Nc1c(-c2ccncc2OC[C@@H]2COCCO2)[nH]c2c1C(=O)NCC2` is reported as 0.11 µM (Epithelial discoidin domain-containing receptor 1 (DDR1, Homo sapiens, UniProt Q08345); ligand displacement; TR-FRET).
For `Cc1ccc(S(=O)(=O)NC(=O)c2cc3ccccc3n2Cc2ccc(C3CC3)c3ccccc23)cc1`, the IC50 was 14 µM (SLC22A12; transporter uptake; inhibitor; radiometric).
With `CCc1oc2cc(F)c(F)cc2c1C(=O)c1cc(Br)c(O)c(Br)c1` the IC50 was 0.245 µM (SLC22A12; transporter uptake; inhibitor; radiometric; oocytes).
With `c1ccc(-c2n[nH]cc2-c2ccncc2)nc1` the IC50 was 2.9 µM (CSNK1A1; enzyme activity; inhibitor; ADP detection).
With `Fc1ccc(-c2nn3cccc(F)c3c2-c2ccncc2)cc1` the IC50 was 5.5 µM (CSNK1A1; enzyme activity; inhibitor; ADP detection).
`c1ccc(-c2occc2-c2ccnc3ccccc23)nc1` has an IC50 of over 30 µM (CSNK1A1; enzyme activity; inhibitor; ADP detection).
The IC50 of `NC(=O)c1nnn(Cc2cc(Cl)c(C(=O)c3ccc(Cl)cc3)c(Cl)c2)c1N` is reported as 3.78 µM (Cannabinoid receptor 2 (CNR2, Homo sapiens, UniProt P34972); cAMP; antagonist).
The IC50 of `O=CCCCCCCCC(=O)C(F)(F)F` is reported as 41.2 µM (PLA2G6; enzyme activity; inhibitor).
`CC(C)C1=CC2=CC(=O)[C@H]3C(C)(C)CCC[C@]3(C)C2=C(O)C1=O` (racemic) has an IC50 of 0.12 µM (Farnesyl pyrophosphate synthase (FDPS, Homo sapiens, UniProt P14324); enzyme activity; inhibitor).
`O=C(CCCCc1ccc(CO)cc1)C(F)(F)F` has an IC50 of 1.1 µM (PLA2G6; enzyme activity; inhibitor).
`CC(C)(C)c1ccn2nc(-c3ccc(F)cc3)c(-c3ccncc3)c2c1` has an IC50 of 8.7 µM (CSNK1A1; enzyme activity; inhibitor; ADP detection).
With `O=C(NO)c1ccc(Cn2cnc3c(Nc4cccc([N+](=O)[O-])c4)ncnc32)cc1` the IC50 was 0.117 µM (HDAC7; enzyme activity; inhibitor).
`O=C(COc1ccc(C2CCC(=O)NC2=O)cc1)NCCCCCCN1CCc2c(c3ccccc3n2Cc2ccc(C(=O)NO)cc2)C1` (centres unmarked) gave an IC50 of 0.023 µM (HDAC10; enzyme activity; inhibitor; fluorescence).
With `Oc1ccccc1-c1n[nH]cc1-c1ccnc2ccccc12` the IC50 was 3.1 µM (CSNK1A1; enzyme activity; inhibitor; ADP detection).
For `O=C(NS(=O)(=O)c1ccccc1)c1cc2ccccc2n1Cc1ccc(Br)c2ccccc12`, the IC50 was 12 µM (SLC22A12; transporter uptake; inhibitor; radiometric).
With `COc1ccc2c(-c3ccncc3)c(-c3ccc(F)cc3)nn2c1` the IC50 was 2.4 µM (CSNK1A1; enzyme activity; inhibitor; ADP detection).
With `O=C1CCC(N2C(=O)c3cccc(NCC(=O)OCCCCc4cn(CCCCCCN5CCc6c(c7ccccc7n6Cc6ccc(C(=O)NO)cc6)C5)nn4)c3C2=O)C(=O)N1` (centres unmarked) the IC50 was 0.017 µM (HDAC10; enzyme activity; inhibitor; fluorescence).
For `COc1ccc(N(Cc2csc(-c3ccc(Br)cc3)n2)C(=O)CCCCCC(=O)NO)cc1`, the IC50 was over 10 µM (HDAC7; enzyme activity; inhibitor).
The IC50 of `O=C(O)/C=C/c1nccc2c3ccccc3n(Cc3ccc(Br)c4ccccc34)c12` is reported as 3.02 µM (SLC22A12; transporter uptake; inhibitor; radiometric).
The IC50 of `N#Cc1ccn2nc(-c3ccc(F)cc3)c(-c3ccncc3)c2c1` is reported as 0.73 µM (CSNK1A1; enzyme activity; inhibitor; ADP detection).
The IC50 of `CN(CCCCCCNC(=O)COc1ccc(C2CCC(=O)NC2=O)cc1)Cc1cn(Cc2ccc(C(=O)NO)cc2)c2ccccc12` (centres unmarked) is reported as 0.012 µM (HDAC10; enzyme activity; inhibitor; fluorescence).
For `c1ccc(Cc2[nH]nc(-c3ccccn3)c2-c2ccnc3ccccc23)cc1`, the IC50 was 3.5 µM (CSNK1A1; enzyme activity; inhibitor; ADP detection).
For `COc1ccn2nc(-c3ccc(F)cc3)c(-c3ccncc3)c2c1`, the IC50 was 2.1 µM (CSNK1A1; enzyme activity; inhibitor; ADP detection).
The IC50 of `O=C(O)CCCCCCCC(=O)C(F)(F)F` is reported as 352 µM (PLA2G6; enzyme activity; inhibitor).
With `O=C(NS(=O)(=O)c1ccccc1)c1cc2ccccc2n1Cc1ccc(C2CC2)c2ccccc12` the IC50 was 4.09 µM (SLC22A12; transporter uptake; inhibitor; radiometric).
With `COc1ccc(N(Cc2csc(-c3ccc(C)cc3)n2)C(=O)CCCCCC(=O)NO)cc1` the IC50 was over 10 µM (HDAC7; enzyme activity; inhibitor).
